In brackets after ≈: the same amount, converted by molar mass. Where a SMILES comes first, the peptide text is derived from it.
Columns and labels:
Listeria monocytogenes = test: Antibacterial activity against Listeria monocytogenes CECT 4032 after 24 hrs by turbidimetry; type: functional; conditions: CECT 4032, 24 h
Outline: (§1)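 Frozen stocks thawed and grown two days in cation-adjusted Mueller-Hinton II broth at 37 °C. Exponential-phase cells washed twice in PBS pH 7.0 and resuspended in the same broth at 5 × 10^5 CFU/mL. Incubated 24 h at 37 °C with peptide, growth read by turbidity at 600 nm. Two experiments, triplicate samples. MIC50 taken as lowest concentration giving 50% growth inhibition versus untreated control.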

[1] = Therapeutic index, ratio of HC50 for sheep erythrocytes to MIC50 for polymyxin E-resistant Acinetobacter baumannii ATCC 19606
Staphylococcus aureus = test: Antibacterial activity against Staphylococcus aureus CECT 240 after 24 hrs by turbidimetry; type: functional; conditions: CECT 240, 24 h; outline: as §1

SMILES	MIC50 (Listeria monocytogenes)	selectivity ratio [1]	MIC50 (Staphylococcus aureus)
CC(C)C[C@@H]1NC(=O)[C@H](CCCN)NC(=O)[C@H](C(C)C)NC(=O)[C@H](C2c3ccccc3-c3ccccc32)NC(=O)[C@H]2CCCN2C(=O)[C@H](CC(C)C)NC(=O)[C@H](CCCN)NC(=O)[C@H](C(C)C)NC(=O)[C@H](C2c3ccccc3-c3ccccc32)NC(=O)[C@H]2CCCN2C1=O (HELM PEPTIDE1{L.[dP].[O=C([C@@H](N[*:1])C1c2ccccc2-c2ccccc21)[*:2]].V.[Orn].L.[dP].[O=C([C@@H](N[*:1])C1c2ccccc2-c2ccccc21)[*:2]].V.[Orn]}$PEPTIDE1,PEPTIDE1,1:R1-10:R2$$$V2.0)	2.2 µM (≈ 2.84 µg/mL)	0.1	
CC(C)C[C@@H]1NC(=O)[C@H](CCCN)NC(=O)[C@H](C(C)C)NC(=O)[C@@H]2Cc3ccccc3CN2C(=O)[C@H]2CCCN2C(=O)[C@H](CC(C)C)NC(=O)[C@H](CCCN)NC(=O)[C@H](C(C)C)NC(=O)[C@@H]2Cc3ccccc3CN2C(=O)[C@H]2CCCN2C1=O (HELM PEPTIDE1{L.[dP].[Tic].V.[Orn].L.[dP].[Tic].V.[Orn]}$PEPTIDE1,PEPTIDE1,1:R1-10:R2$$$V2.0)			2.4 µM (≈ 2.8 µg/mL)
